Rows were chosen to be rich in hits. Some 3.7% of all compounds tested hit in one or more screens of this group.
KCNK9 block: blocks the human KCNK9 two-pore domain potassium channel | Q9NPC2 | HEK293 KCNK9, FluxOR thallium flux fluorescence; hits give low values | B-score at 10 µM | 1.2% of 310,000 active;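 active = ratio B-score over 3 SD below the library mean, with starting fluorescence within 5 SD of its mean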;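 also: negative B-score means less thallium flux so channel inhibition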
hERG rescue: hERG (human) protection from proarrhythmic block; Q12809; CHO-hERG, FluxOR thallium flux, dofetilide IC70 present; activation (rescue from dofetilide block), less the hit threshold, % at 10 µM; 0.51% of 310,000 active; AID 1511;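 active = activation above the mean of controls blocked by dofetilide plus 5 SD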;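 also: thallium influx through hERG after potassium depolarization seen as dye fluorescence rise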
KCNK3 block: human KCNK3 channel inhibition, primary screen | O14649 | B-score at 10 µM | 0.84% of 340,000 active | CHO-KCNK3 thallium flux, FluxOR fluorescence; hits give low values | AID 602410;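 active = B-score under library mean minus 4 SD, starting fluorescence ratio at most library mean plus 5 SD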;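 also: more negative B-score means stronger inhibition of thallium flux through KCNK3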
Target sequence (O14649 whole entry, looked up): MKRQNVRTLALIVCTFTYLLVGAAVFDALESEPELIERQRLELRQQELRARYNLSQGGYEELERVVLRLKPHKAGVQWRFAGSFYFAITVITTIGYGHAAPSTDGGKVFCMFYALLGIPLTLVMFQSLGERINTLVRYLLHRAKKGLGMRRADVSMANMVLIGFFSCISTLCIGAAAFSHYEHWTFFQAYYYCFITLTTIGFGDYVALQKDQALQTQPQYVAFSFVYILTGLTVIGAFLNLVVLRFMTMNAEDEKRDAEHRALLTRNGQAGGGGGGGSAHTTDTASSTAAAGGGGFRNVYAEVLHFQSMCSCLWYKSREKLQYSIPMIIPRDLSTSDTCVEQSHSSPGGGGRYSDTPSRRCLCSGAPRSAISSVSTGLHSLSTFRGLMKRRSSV
KCNQ1 inh: blocks the human KCNQ1 potassium channel; P51787; AID 2642; CHO-K1 KCNQ1, FluxOR thallium flux fluorescence; hits give high values; 1.3% of 310,000 active; B-score at 10 µM;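 active = compounds whose thallium flux B-score, printed positive for inhibition, exceeds three library SD while starting fluorescence stays within three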;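 also: channel opened by potassium depolarization with thallium stimulus after 20 min compound exposure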
KCNQ1 act: potentiates or activates the human KCNQ1 potassium channel. B-score at 10 µM. P51787. CHO-K1 KCNQ1, thallium flux FluxOR fluorescence; hits give high values. AID 2648. 0.35% of 310,000 active;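 active = fluorescence ratio B-score, a plate-corrected score, at least three library SD, with initial intensity B-score within 5 SD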
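Assay system: CHO-K1 cells stably expressing KCNQ1. Medium: assay buffer for compound exposure, DMSO matched across wells. Timing: 37 °C overnight plating, 90-min dark dye load, 20-min compound pretreatment. Signal: kinetic FluxOR fluorescence, 10 s baseline plus 110 s post-stimulus.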
Kir21 inh: inhibitors of mouse Kir2.1 inward-rectifier potassium channel; P35561; HEK293-Kir2.1, FluxOR thallium flux fluorescence; hits give low values; B-score at 10 µM; 0.85% of 310,000 active; AID 1672;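 active = fluorescence ratio B-score at or below minus 3 SD of library scores, with starting-brightness B-score within 2 SD, cut at about -4.2 in these data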;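 also: channel flux triggered by added potassium and thallium sulfate stimulus; B-score of peak minus minimum fluorescence over baseline after thallium stimulus; more negative B-score means stronger Kir2.1 block with less thallium influx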
* marks the source's active call; other numbers are inactive results; i = inactive; nt = no result given.

SMILES	KCNK9 block	hERG rescue	KCNK3 block	KCNQ1 inh	KCNQ1 act	Kir21 inh
O=[N+]([O-])/C(C(Cl)=C(Cl)Cl)=C(\Sc1ccccc1)N1CCCCC1	i	-14	i	i	i	1.4
COc1ccc(C)cc1NS(=O)(=O)c1ccc(NS(=O)(=O)c2ccc(NC(C)=O)cc2)cc1	i	-9	i	i	i	-0.31
CC1=NNC(=O)C1Cc1ccc(F)cc1 (stereo unspecified)	i	-4	i	i	i	0.01
CCn1c(SC/C=C/c2ccccc2)nnc1-c1cccs1	i	-21	i	i	i	-7.8*
COc1ccc(OC)c(C2C3CN(C(C)C)CC=C3C(C#N)=C(N)C2(C#N)C#N)c1 (stereo unspecified)	i	-13	i	6*	i	-1.1
CC1(C)SC(=S)N(/N=C/c2ccccc2)C1N(O)C(=O)Nc1ccc([N+](=O)[O-])cc1 (stereo unspecified)	i	5.8*	i	i	i	-0.45
N=c1n(CCN2CCCCC2)c2ccccc2n1CC(O)c1cccc(Br)c1 (stereo unspecified)	i	-10	i	i	i	-6.8*
COc1ccc(/C=N/Nc2cc(C)nc(-n3nc(C)cc3C)n2)cc1	-6.7*	-17	i	i	i	-2.6
CCCCN1C(=S)NC[C@@H]1c1ccccc1	i	-6	i	i	i	-0.49
O=C(Nc1cc(Sc2nc3ccccc3s2)cc([N+](=O)[O-])c1)c1ccccc1	i	-23	i	11*	i	-0.05
CCCCc1nc2sc3c(SCCN(C)C)ncnc3c2c2c1CCC2	i	-6	i	i	21*	0.1
Nc1nc(SCC(=O)Nc2ccc(OC(F)(F)F)cc2)[nH]c(=O)c1NC(=O)c1ccc(Br)o1	i	-5	i	i	i	0.87
CCC1CCCCN1c1nc(-c2ccncc2)nc2ccccc12 (stereo unspecified)	-6.8*	-15	i	i	i	-2.3
CCn1c(SCc2nc(-c3ccc(Cl)cc3)no2)nnc1-c1ccco1	i	-6	i	i	i	-4.7*
CCOc1ccc(NC2=C(Cl)C(=O)N(C3CCCCC3)C2=O)cc1	i	-4	i	i	i	0.45
COCCN1C(=S)N[C@@H](c2cccc(F)c2)C(C(=O)OC)=C1C	i	-15	nt	i	i	-6.8*
Cc1c2c(nc3ccccc13)CC(C)(C)CC2=O	i	-12	i	i	i	-0.93
Cn1nnnc1SCCNCc1cc(Cl)ccc1OCc1ccccc1	i	-7	i	i	i	-2.1
Cc1cc(C)nc(SCc2nnc(SCC(=O)N3CCCc4ccccc43)o2)n1	i	-6	i	i	i	-5*
COc1ccccc1NS(=O)(=O)c1ccc(C)c(NC(=O)C2CCCO2)c1 (stereo unspecified)	nt	nt	i	nt	nt	nt
COc1ccc(CNS(=O)(=O)c2ccc(F)c(C(=O)Nc3ccc(OC)cc3)c2)cc1	i	4.8*	i	i	i	-0.02
O=C(NC(=S)Nc1ccccc1N1CCOCC1)c1cccs1	i	3	i	i	i	-0.3
COC(=O)c1ccc(CNC(=O)COC(=O)C2CC3C=CC2C3)cc1 (stereo unspecified)	i	-3	i	i	i	-0.17
O=C(NCc1ccccn1)c1ccc(OC2CCN(Cc3ccc(Cl)s3)CC2)cc1	i	-11	i	i	i	1.6
CCN(C(=O)CN1C(=O)NC2(CCc3ccccc32)C1=O)C1CCS(=O)(=O)C1 (stereo unspecified)	nt	nt	i	nt	nt	nt
SMILES	KCNK9 block	hERG rescue	KCNK3 block	KCNQ1 inh	KCNQ1 act	Kir21 inh
CC(C)Cc1ccc(C(C)C(=O)Nc2ccc(O)cc2)cc1 (stereo unspecified)	i	-11	i	i	10*	-0.47
COc1ccc(OC)c(NC(=O)COC(=O)CCNc2ccccc2OC)c1	nt	nt	i	nt	nt	nt
COc1ccc(C(=O)NCCCNC(=O)c2cccnc2)cc1Br	i	-10	i	i	i	-0.89
COc1cccc2c1oc1c(SCc3nc4ccccc4[nH]3)nc(C)nc12	nt	nt	i	nt	nt	nt
CN(Cc1ccccc1)C(=O)C1CCN(S(=O)(=O)c2cccc3nsnc23)CC1	i	-9	i	i	i	1.9
S=c1[nH]nc(Cc2ccc(Br)cc2)n1/N=C/c1ccc(Cl)cc1	i	16*	i	i	i	0.19
COc1ccccc1C1c2ccc3ccccc3c2Oc2ncn(CCCO)c(=N)c21 (stereo unspecified)	i	-14	i	i	i	-2.5
c1csc(C2Nc3ccccc3-c3nc4ccccc4n32)c1 (stereo unspecified)	i	-14	i	i	i	-4.5*
CC(=O)c1ccc(N2C(=O)C3C(C2=O)C(C(=O)c2ccc(Cl)cc2)N2CCCC32)cc1 (stereo unspecified)	i	-20	nt	8*	i	-1.9
COc1ccc2oc(C(=O)NCC(c3ccco3)N(C)C)c(C)c2c1 (stereo unspecified)	i	-11	i	i	i	-2.4
Cc1ccc(NC(=O)c2cc(S(=O)(=O)N3CCOCC3)ccc2Cl)cc1S(=O)(=O)N1CCOCC1	nt	nt	i	nt	nt	nt
CC1=NNC(=O)C1C(c1ccc(F)cc1)C(C#N)C#N (stereo unspecified)	i	1	i	i	i	-4.3*
CCC1(c2ccccc2)NC(=O)N(CC(=O)Nc2ccc(S(=O)(=O)Nc3ncccn3)cc2)C1=O (stereo unspecified)	i	-10	i	i	i	-1.4
Cc1csc(NC(=O)CCS(=O)(=O)c2ccc(Br)cc2)n1	i	0	i	i	i	-4.3*
COc1ccc(/C=C2\SC(c3ccc(C)cc3)=NC2=O)cc1OC	i	9.7*	i	i	i	0.19
CCN1CCN(CCOc2ccccc2-c2ccccc2)CC1	i	-5	i	i	i	-5.3*
Nn1c(Cc2cccc3ccccc23)nnc1SCCOc1ccc(Br)cc1	i	-3	i	i	i	-1.1
O=C(CC(O)c1ccncc1)c1ccccc1O (stereo unspecified)	nt	nt	i	nt	nt	nt
COc1cccc2c1OC[C@@H](CO)[C@H]2N(C)C(=O)Nc1ccccc1	i	-7	i	i	i	0
O=C1/C(=C/c2ccc(O)c([N+](=O)[O-])c2)SC(=S)N1Cc1ccccc1	i	-14	i	8*	i	0.61
O=[N+]([O-])c1ccc(NC(=S)NCCc2ccc(F)cc2)cc1	i	-49	i	6*	i	-5.2*
CC1CCN(CCCOc2ccc(OCc3ccccc3)cc2)CC1	i	-14	i	i	i	-7.2*

Screens as filed in PubChem.
